Measurements published in publication PMC6247064 (Cancer Science, 2018).

Test system: Japanese patients with advanced solid tumors
Assay: Phase 1 study: safety, tolerability, DLT and treatment-emergent adverse events
Assay type: in vivo, human
How it was run: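 Open-label single-arm dose levels of 80 or 105 mg/m2 IV were given on day 1 of 14-day cycles, with at most 6 patients per level. Adverse events were graded by CTCAE v4.03. DLTs were related events in cycle 1 meeting predefined hematologic or nonhematologic criteria. Tolerability required a cycle 1 DLT rate <33%. Primary G-CSF prophylaxis was barred during DLT evaluation; G-CSF was allowed for treatment-emergent neutropenia and as secondary prophylaxis.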

For `COc1cccc(OCCCN)c1-c1cc(Nc2cnc(C#N)cn2)n[nH]1` [Prexasertib], the “TEAE related to study treatment: Febrile neutropenia” value (shortened to “TEAE related … Febrile neutropenia”) (80 mg/m^2 N = 6, Grade 4) was 1 (16.7) n (%), the “TEAE related to study treatment: Headache” value (“TEAE related … Headache” for short) (80 mg/m^2 N = 6, Grade 4) was 0 n (%) and the “TEAE related to study treatment: Hypocalcemia” value (“TEAE related … Hypocalcemia” for short) (80 mg/m^2 N = 6, Grade 4) was 0 n (%). The “TEAE related to study treatment: Leukopenia” value (“TEAE related … Leukopenia” for short) (80 mg/m^2 N = 6, Grade 4) was 3 (50.0) n (%), the “TEAE related to study treatment: Lung infection” value (shortened to “TEAE related … Lung infection”) (80 mg/m^2 N = 6, Grade 4) was 0 n (%) and the “TEAE related to study treatment: Lymphocytopenia” value (shortened to “TEAE related … Lymphocytopenia”) (80 mg/m^2 N = 6, Grade 4) was 0 n (%). For the same molecule, the “TEAE related to study treatment: Nausea” value (80 mg/m^2 N = 6, Grade 4) was 0 n (%), the “TEAE related to study treatment: Neutropenia” value (80 mg/m^2 N = 6, Grade 4) was 3 (50.0) n (%) and the “TEAE related to study treatment: Pyrexia” value (80 mg/m^2 N = 6, Grade 4) was 0 n (%). For the same molecule, the “TEAE related to study treatment: Rash” value (80 mg/m^2 N = 6, Grade 4) was 0 n (%), the “TEAE related to study treatment: Rash maculopapular” value (“TEAE related … Rash maculopapular” below) (80 mg/m^2 N = 6, Grade 4) was 0 n (%) and the “TEAE related to study treatment: SVE (supraventricular extrasystoles)” value (“TEAE related to study treatment: SVE” for short) (80 mg/m^2 N = 6, Grade 4) was 0 n (%). For the same molecule, the “TEAE related to study treatment: Stomatitis” value (shortened to “TEAE related … Stomatitis”) (80 mg/m^2 N = 6, Grade 4) was 0 n (%), the “TEAE related to study treatment: Thrombocytopenia” value (shortened to “TEAE related … Thrombocytopenia”) (80 mg/m^2 N = 6, Grade 4) was 1 (16.7) n (%) and the “Patients with at least 1 AE that led to a dose adjustment” value (80 mg/m^2 group) was 5 patients. The “Patients with at least 1 AE that led to a dose delay” value (80 mg/m^2 group) was 3 patients, the “Patients with at least 1 AE that led to dose reduction” value (80 mg/m^2 group (80 to 60 mg/m^2)) was 4 patients and the “TEAE related to study treatment: Anemia” value (105 mg/m^2 N = 6, Any grade) was 0 n (%). The “TEAE related to study treatment: Any” value (105 mg/m^2 N = 6, Any grade) was 6 (100) n (%), the “TEAE related to study treatment: Atrial fibrillation” value (“TEAE related … Atrial fibrillation” for short) (105 mg/m^2 N = 6, Any grade) was 0 n (%) and the “TEAE related to study treatment: Constipation” value (shortened to “TEAE related … Constipation”) (105 mg/m^2 N = 6, Any grade) was 1 (16.7) n (%). The “TEAE related to study treatment: ECG QT prolonged” value (“TEAE related … ECG QT prolonged” for short) (105 mg/m^2 N = 6, Any grade) was 0 n (%), the “TEAE related to study treatment: Fatigue” value (105 mg/m^2 N = 6, Any grade) was 1 (16.7) n (%) and the “TEAE related … Febrile neutropenia” value (105 mg/m^2 N = 6, Any grade) was 1 (16.7) n (%). The “TEAE related … Headache” value (105 mg/m^2 N = 6, Any grade) was 1 (16.7) n (%), the “TEAE related … Hypocalcemia” value (105 mg/m^2 N = 6, Any grade) was 1 (16.7) n (%) and the “TEAE related … Leukopenia” value (105 mg/m^2 N = 6, Any grade) was 6 (100) n (%). The “TEAE related … Lung infection” value (105 mg/m^2 N = 6, Any grade) was 0 n (%), the “TEAE related … Lymphocytopenia” value (105 mg/m^2 N = 6, Any grade) was 0 n (%) and the “TEAE related to study treatment: Nausea” value (105 mg/m^2 N = 6, Any grade) was 0 n (%). The “TEAE related to study treatment: Neutropenia” value (105 mg/m^2 N = 6, Any grade) was 6 (100) n (%), the “TEAE related to study treatment: Pyrexia” value (105 mg/m^2 N = 6, Any grade) was 1 (16.7) n (%) and the “TEAE related to study treatment: Rash” value (105 mg/m^2 N = 6, Any grade) was 0 n (%). The “TEAE related … Rash maculopapular” value (105 mg/m^2 N = 6, Any grade) was 1 (16.7) n (%), the “TEAE related to study treatment: SVE” value (105 mg/m^2 N = 6, Any grade) was 0 n (%) and the “TEAE related … Stomatitis” value (105 mg/m^2 N = 6, Any grade) was 0 n (%). The “TEAE related … Thrombocytopenia” value (105 mg/m^2 N = 6, Any grade) was 4 (66.7) n (%), the “TEAE related to study treatment: Anemia” value (105 mg/m^2 N = 6, Grade 3) was 0 n (%) and the “TEAE related to study treatment: Any” value (105 mg/m^2 N = 6, Grade 3) was 3 (50.0) n (%). The “TEAE related … Atrial fibrillation” value (105 mg/m^2 N = 6, Grade 3) was 0 n (%), the “TEAE related … Constipation” value (105 mg/m^2 N = 6, Grade 3) was 0 n (%) and the “TEAE related … ECG QT prolonged” value (105 mg/m^2 N = 6, Grade 3) was 0 n (%). For the same molecule, the “TEAE related to study treatment: Fatigue” value (105 mg/m^2 N = 6, Grade 3) was 0 n (%), the “TEAE related … Febrile neutropenia” value (105 mg/m^2 N = 6, Grade 3) was 1 (16.7) n (%) and the “TEAE related … Headache” value (105 mg/m^2 N = 6, Grade 3) was 0 n (%). The “TEAE related … Hypocalcemia” value (105 mg/m^2 N = 6, Grade 3) was 0 n (%), the “TEAE related … Leukopenia” value (105 mg/m^2 N = 6, Grade 3) was 4 (66.7) n (%) and the “TEAE related … Lung infection” value (105 mg/m^2 N = 6, Grade 3) was 0 n (%). For the same molecule, the “TEAE related … Lymphocytopenia” value (105 mg/m^2 N = 6, Grade 3) was 0 n (%), the “TEAE related to study treatment: Nausea” value (105 mg/m^2 N = 6, Grade 3) was 0 n (%) and the “TEAE related to study treatment: Neutropenia” value (105 mg/m^2 N = 6, Grade 3) was 3 (50.0) n (%). For the same molecule, the “TEAE related to study treatment: Pyrexia” value (105 mg/m^2 N = 6, Grade 3) was 0 n (%), the “TEAE related to study treatment: Rash” value (105 mg/m^2 N = 6, Grade 3) was 0 n (%) and the “TEAE related … Rash maculopapular” value (105 mg/m^2 N = 6, Grade 3) was 0 n (%). For the same molecule, the “TEAE related to study treatment: SVE” value (105 mg/m^2 N = 6, Grade 3) was 0 n (%), the “TEAE related … Stomatitis” value (105 mg/m^2 N = 6, Grade 3) was 0 n (%) and the “TEAE related … Thrombocytopenia” value (105 mg/m^2 N = 6, Grade 3) was 1 (16.7) n (%). The “TEAE related to study treatment: Anemia” value (105 mg/m^2 N = 6, Grade 3 + 4) was 0 n (%), the “TEAE related to study treatment: Any” value (105 mg/m^2 N = 6, Grade 3 + 4) was 6 (100) n (%) and the “TEAE related … Atrial fibrillation” value (105 mg/m^2 N = 6, Grade 3 + 4) was 0 n (%). The “TEAE related … Constipation” value (105 mg/m^2 N = 6, Grade 3 + 4) was 0 n (%), the “TEAE related … ECG QT prolonged” value (105 mg/m^2 N = 6, Grade 3 + 4) was 0 n (%) and the “TEAE related to study treatment: Fatigue” value (105 mg/m^2 N = 6, Grade 3 + 4) was 0 n (%). The “TEAE related … Febrile neutropenia” value (105 mg/m^2 N = 6, Grade 3 + 4) was 1 (16.7) n (%), the “TEAE related … Headache” value (105 mg/m^2 N = 6, Grade 3 + 4) was 0 n (%) and the “TEAE related … Hypocalcemia” value (105 mg/m^2 N = 6, Grade 3 + 4) was 0 n (%). The “TEAE related … Leukopenia” value (105 mg/m^2 N = 6, Grade 3 + 4) was 5 (83.3) n (%).
